# Compound activity as filed in PubChem BioAssay.
# ARFGAP1 inh: inhibitors of rat ARFGAP1 GAP activity, primary screen, biochemical, fluorescence polarization, GDP tracer; inhibition, % at 16.5 µM; AID 651572, 2012; Arfgap1-stimulated ARF1 GTP hydrolysis, GDP FP detection; 360,000 compounds, 0.26% hits; ADP-ribosylation factor GTPase-activating protein 1 (Rattus norvegicus), Q62848;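 active means inhibition above a per-plate limit, mean inhibition of low control wells plus 3 SD, cut at about 25% in these data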;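 further: 0% = DMSO wells with enzyme and 100% = wells lacking Arfgap1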
# Target sequence (Q62848 1-136 limits assumed): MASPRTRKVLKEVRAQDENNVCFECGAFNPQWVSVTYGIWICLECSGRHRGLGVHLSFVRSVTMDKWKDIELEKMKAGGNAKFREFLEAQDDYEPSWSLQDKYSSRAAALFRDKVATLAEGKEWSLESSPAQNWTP
#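 Replicates: Single well per compound | Assay system: Truncated rat Arfgap1 GAP domain | Control set: No-Arfgap1 wells (100%) versus DMSO full-reaction wells (0%) | Times: Enzyme reaction 120 min at 25 °C after 20 min preincubation | Reagent: Human ARF1(Δ1-17)-GTP substrate | Measured by: Tracer-displacement fluorescence polarization with EDTA stop, 620/688 nm | Measure: Percent inhibition of Arfgap1-stimulated GTP hydrolysis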
# bovine MsrA act: bovine MsrA enzyme activators, primary screen, biochemical, absorbance, HTS; 360,000 compounds, 0.3% hits; Methionine sulfoxide reductase A (Bos taurus); activation, % at 10.6 µM; purified bovine MsrA, absorbance read-out; in the data active means activation above about 7.5%;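 further: 0% = vehicle and 100% = reference activator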
# ASAP1 inh: inhibitors of human ASAP1 ArfGAP activity, primary screen, biochemical, fluorescence polarization | Arf-GAP with SH3 domain, ANK repeat and PH domain-containing protein 1 (Homo sapiens), … | ASAP1-stimulated ARF1 GTP hydrolysis, GDP FP detection | inhibition, % at 16.5 µM | 360,000 compounds, 0.19% hits | AID 624377, 2012; in the data active means inhibition above about 25%;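 further: 0% = vehicle with enzyme and substrate and 100% = no enzyme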
# MsrA inhibitor: bovine MsrA enzyme inhibitors, primary screen, biochemical, absorbance, HTS | purified bovine MsrA, absorbance read-out | Methionine sulfoxide reductase A (Bos taurus) | inhibition, % at 15.5 µM | AID 651718, 2012 | 360,000 compounds, 0.75% hits;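 further: 0% = vehicle wells with enzyme and 100% = reference inhibitor wells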
# ASAP1 GAP conf: ASAP1 GAP activity inhibitors, confirmation, biochemical, fluorescence polarization, human, triplicate; shares compounds with ASAP1 inh; ASAP1-stimulated Arf1 GTPase, GDP fluorescence polarization; inhibition, % at 16.5 µM; 620 compounds, 37% hits; AID 624431, 2012;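 active means mean inhibition over triplicates exceeds the hit threshold derived for the earlier primary screening run, cut at about 25% in these data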
# ARFGAP1 inh conf: ARFGAP1 inhibitor hit confirmation, biochemical, fluorescence polarization, triplicate; ARFGAP1-stimulated ARF1 GTP hydrolysis, GDP tracer FP; shares compounds with ARFGAP1 inh; inhibition, % at 16.5 µM; 890 compounds, 30% hits; AID 651608, 2012;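 active means average inhibition over triplicates above the hit cutoff set in the earlier primary screen, cut at about 25% in these data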;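 further: 0% = Arfgap1 plus ARF1-GTP with DMSO and 100% = wells lacking Arfgap1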
# Target sequence (Q62848 whole entry, looked up): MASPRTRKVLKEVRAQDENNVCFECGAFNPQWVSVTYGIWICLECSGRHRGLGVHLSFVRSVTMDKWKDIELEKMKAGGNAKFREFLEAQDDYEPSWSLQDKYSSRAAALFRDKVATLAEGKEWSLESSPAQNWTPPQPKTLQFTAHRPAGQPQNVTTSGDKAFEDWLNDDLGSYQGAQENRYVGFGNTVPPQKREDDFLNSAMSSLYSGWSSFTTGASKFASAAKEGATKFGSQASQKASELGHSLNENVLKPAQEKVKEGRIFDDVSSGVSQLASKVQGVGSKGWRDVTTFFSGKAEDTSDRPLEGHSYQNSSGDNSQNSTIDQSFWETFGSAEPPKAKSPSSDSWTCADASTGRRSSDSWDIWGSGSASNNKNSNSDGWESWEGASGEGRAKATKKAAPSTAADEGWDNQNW
# MsrA inh confirm: bovine MsrA inhibitors, retest, confirmation, biochemical, absorbance, HTS | purified bovine MsrA, absorbance read-out | shares compounds with MsrA inhibitor | AID 651822, 2012 | inhibition, % at 15.5 µM | 2,300 compounds, 41% hits;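 further: coupled to thioredoxin reductase with NADPH and selenocystamine and DMSO as substrate; 0% = vehicle only and 100% = full effect of reference inhibitor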
# An asterisk follows results filed as active; / = no result shown; + = active, no number. In the library only some 1.4% were active in any assay of this set; here they are far more common. Unless noted, no stated cut-off is given here; in the data, active means inhibition above about 4.5%; inactive means the rest.
SMILES,ARFGAP1 inh,bovine MsrA act,ASAP1 inh,MsrA inhibitor,ASAP1 GAP conf,ARFGAP1 inh conf,others
O=C(c1ccco1)N1CCN(c2nc(C3CC3)nc3c2nnn3Cc2ccccc2Cl)CC1,-3.5,-7.9,6.1,-0.1,/,/,
Nc1nc(SCc2ccc(Cl)cc2Cl)nc2nc3c(cc12)CCCC3,47.0*,-3.8,30.8*,2.0,69.2*,67.7*,
O=C(OCC(=O)N1CCN(C(=O)c2ccco2)CC1)c1cc(-c2ccc(Cl)c(Cl)c2Cl)nc2ccccc12,36.5*,-0.2,24.5,-0.5,/,44.7*,
Cc1ccc(C)c(C(=O)COC(=O)Cn2c(C)csc2=O)c1,9.7,-4.7,2.0,0.4,/,/,
COc1ccc(NC(=O)c2cccc3c(-c4cccnc4)coc23)cc1,26.1*,-2.2,32.5*,1.1,17.7,14.4,
CCC(Oc1ccccc1)C(=O)Nc1ccc(S(=O)(=O)Nc2cc(C)on2)cc1 (configuration not stated),2.8,-6.7,9.3,-1.0,/,/,
Cc1ccc(C)c(OCc2ccc(C(=O)Nc3ccc([N+](=O)[O-])cn3)o2)c1,-0.2,-0.9,6.6,1.0,/,/,
CC(=O)Nc1ccc(SC[C@H](Cc2ccccc2)N2CC[C@@H](C(C)(C)C)CCC2=O)cc1,-10.6,-3.8,13.0,0.7,/,/,
Cc1ccc(OCC(O)CN2C(=O)NC(C)(C)C2=O)cc1 (configuration not stated),34.7*,-4.4,-0.1,0.1,/,-1.2,
COc1cccc(N2CCN(C(=S)Nc3ccccc3OC)CC2)c1,1.0,-2.4,-7.0,1.6,/,/,
Cc1ccc(/C=N/N=C2/NC(=O)C(CC(=O)Nc3ccc(Cl)cc3)S2)o1 (configuration not stated),-10.1,-1.7,-1.4,0.7,/,/,
CC1CCCCC12NC(=O)N(CC(=O)NCCc1c[nH]c3ccccc13)C2=O (configuration not stated),-1.8,-0.4,-8.4,-0.4,/,/,
COc1cc2c3nnc(-c4ccc(F)cc4)c-3cn(Cc3ccccc3)c2cc1OC,36.2*,0.5,79.3*,1.2,59.8*,29.2*,
COc1ccc(S(=O)(=O)/N=C2\C=C(Nc3ccc(O)cc3)C(=O)c3ccccc32)cc1,19.5,6.2,38.2*,34.8*,25.4*,/,MsrA inh confirm=33.5*
COc1ccc(/C=C2\Oc3cc(OCC(N)=O)ccc3C2=O)cc1OC,32.0*,-3.0,34.8*,3.7,47.0*,45.2*,
Nn1cnc2scc(-c3cccs3)c2c1=O,-5.4,-4.5,15.1,-1.1,/,/,
O=c1c(Cl)c(N/N=C/c2ccc(Br)cc2)cnn1-c1ccccc1,43.7*,-11.4,42.2*,0.1,32.5*,64.6*,
COc1cc(C(=O)Nc2ccc3nc(N4CCN(C)CC4)cc(C)c3c2)cc(OC)c1OC,28.9*,-9.3,12.0,1.8,/,25.4*,
Cc1ccc(S(=O)(=O)N2CCC(C(=O)N3CCCC(C(F)(F)F)C3)CC2)cc1C (configuration not stated),-12.0,-6.2,-5.4,0.9,/,/,
Cc1ccccc1C(=O)N1CCN(c2ncccn2)CC1,69.6*,-2.8,-9.4,-0.5,/,1.7,
Cc1ccc(C(=O)NCc2ccco2)cc1[N+](=O)[O-],-3.1,1.5,-5.8,-0.2,/,/,
O=C(COC(=O)CSc1ccc([N+](=O)[O-])cc1)NCc1cccs1,26.4*,2.1,6.7,1.8,/,8.9,
CC(=O)Nc1ccc(NC(=O)c2ccc(-c3ccc([N+](=O)[O-])cc3)o2)cc1,62.1*,-5.5,129.8*,0.5,164.5*,+,
C/C(=N\NC(=O)c1cc(-c2cccc([N+](=O)[O-])c2)n[nH]1)c1ccccc1O,54.2*,-11.0,136.0*,-0.2,149.6*,151.7*,
O=C(Nc1ccc2ccccc2c1)OC1CCS(=O)(=O)C1 (configuration not stated),2.0,-3.3,-10.7,0.1,/,/,
SMILES,ARFGAP1 inh,bovine MsrA act,ASAP1 inh,MsrA inhibitor,ASAP1 GAP conf,ARFGAP1 inh conf,others
COc1ccc(C(=O)N/C(=C\c2cn(S(=O)(=O)N(C)C)c3ccccc23)C(=O)NCCN2CCOCC2)cc1OC,10.7,-1.0,-8.9,0.3,/,/,
COC(=O)CSc1nnc2n(-c3ccc(OC)cc3)c(=O)c3c4c(sc3n12)CCCCC4,62.1*,-1.1,39.0*,-0.6,42.1*,74.6*,
CN(c1ccc(OCC(=O)Nc2ccc3[nH]c(=O)[nH]c3c2)cc1)S(=O)(=O)c1ccc(Cl)cc1,30.2*,-4.0,8.7,0.1,/,-11.4,
COc1ccc(OC)c(NC(=O)Nc2nc(C(N)CCc3ccccc3)cs2)c1 (configuration not stated),12.6,2.4,9.1,-0.1,/,/,
CCOc1ccc(C(=O)Nc2cccc(-c3ccc(N4CCOCC4)nn3)c2)cc1OCC,17.5,-5.0,17.6,1.6,/,/,
Clc1ccccc1Cn1nc(-c2ccccc2)nc1-c1ccccc1,-5.8,1.1,2.7,-0.5,/,/,
Cc1cccc(C)c1NC1=NCCCCC1,-1.0,-4.1,-10.2,2.2,/,/,
CCCc1ccc(Oc2cn[nH]c2-c2ccc(O)cc2O)cc1,29.9*,-11.7,14.8,-1.0,/,18.4,
COc1ccccc1-c1csc(-n2ncc(C#N)c2N)n1,39.3*,-2.2,41.1*,-0.3,66.5*,110.9*,
CCOC(=O)c1c(NC(=O)c2cc(-c3ccc(O)cc3)on2)sc(C(C)=O)c1C,-3.8,-5.2,0.6,-0.4,/,/,
Cc1cccc(N2C(=O)C3CCCN3C2=S)c1 (configuration not stated),-2.7,-9.7,9.8,-1.4,/,/,
Cc1ccccc1NC1=C/C(=N\S(=O)(=O)c2cccs2)c2ccccc2C1=O,17.8,-5.6,25.3*,16.0*,6.2,/,MsrA inh confirm=29.3*
CN1\C(=C/C=C/C=C/C=[N+](C)C)C(C)(C)c2ccccc21,46.7*,-4.1,54.9*,-1.7,41.4*,37.4*,
CC1(c2nnc(Cc3ccccc3)o2)CC(c2ccncc2)=NO1 (configuration not stated),42.7*,1.9,1.2,0.7,/,2.2,
COc1ccc(-c2cccc3c4c([nH]c23)[C@@H]2C[C@H]3[C@@H](C(=O)N2CC4)[C@H](C)ON3C)cc1,-4.6,/,4.2,0.2,/,/,
COc1cc(/C=C(\C#N)c2ccccn2)ccc1OCC(=O)Nc1c(Cl)cccc1Cl,29.0*,-3.3,9.5,0.8,/,31.1*,
COc1ccccc1-c1c(C)oc2cc(OCC(=O)OCc3ccccc3)ccc2c1=O,-8.2,-1.1,-0.3,1.1,/,/,
CC(Oc1ccccc1)C(=O)N1CCC2(CC1)Oc1ccc(F)cc1C(=O)C21CC(c2cccnc2)=NO1 (configuration not stated),15.3,-1.7,25.8*,0.7,4.7,/,
